From publication PMC5268740 (New journal of chemistry = Nouveau journal de chimie, 2016)
“And” between values parts separate entries of the source, which are not always exact repeats. Identical values can stand only once.

Assays:
Assay type in all cases: physicochemical
[1] = Absorption spectroscopy of bacteriochlorins; details: for Bmax abs / IQy/IB / Qy abs / Qy abs fwhm / ∑Qy/∑B: room temperature; for bathochromic shift in the Qy band relative to that for B2: in DMF or water
[2] = Excited-state photophysical properties; details: for Φf (fluorescence quantum yield) / Φisc (intersystem crossing yield) / τS (lifetime of lowest singlet excited state) / kf^−1 / kic^−1 / kisc^−1 / Φic (internal conversion yield): room temperature; for kf^−1 / kic^−1 / kisc^−1: kx = Φx/τS; for Φic (internal conversion yield): Φic = 1 - Φf - Φisc
[3] = Fluorescence emission spectroscopy of bacteriochlorins; details: for Qy em / Qy em fwhm: room temperature
Procedure, shortened: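 Absorption and fluorescence spectra were recorded at room temperature in DMF and in […] water (one analogue in DMSO). The Qy/B ratio is the ratio of integrated Qy to integrated B absorption intensity. The Stokes shift is the Qy fluorescence maximum minus the Qy absorption peak.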

[4] = Water solubility / aggregation by absorption versus concentration in water; details: neat deionized water, 1000-fold concentration range (∼200–700 µM to ∼0.20–0.70 µM)
Procedure, shortened: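 Absorption spectra were taken in neat deionized water over a ~1000-fold concentration range (~200–700 µM to ~0.20–0.70 µM). Pathlength was changed reciprocally ([…]), and spectra were normalized at the Qy band. Concentration was calculated from absorbance in the 1-cm cuvette assuming ε(Qy) = 120,000 M−1cm−1.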

Bmax abs ([1]; DMF) [nm] | IQy/IB ([1]; DMF) | Qy abs ([1]; DMF) [nm] | Qy abs fwhm ([1]; DMF) [nm] | ∑Qy/∑B ([1]; DMF) | Bmax abs ([1]; water with 5% DMF as cosolvent) [nm] | IQy/IB ([1]; water with 5% DMF as cosolvent) | Qy abs ([1]; water with 5% DMF as cosolvent) [nm] | Qy abs fwhm ([1]; water with 5% DMF as cosolvent) [nm] | ∑Qy/∑B ([1]; water with 5% DMF as cosolvent) | Φf (fluorescence quantum yield) ([2]; DMF) | Φisc (intersystem crossing yield) ([2]; DMF) | τS (lifetime of lowest singlet excited state) ([2]; DMF) | kf^−1 ([2]; DMF) [ns] | kic^−1 ([2]; DMF) [ns] | kisc^−1 ([2]; DMF) [ns] | Φic (internal conversion yield) ([2]; DMF) | reduction of Φf in water vs DMF [2] [%] | Φf (fluorescence quantum yield) ([2]; water with 5% DMF as cosolvent) | Φisc (intersystem crossing yield) ([2]; water with 5% DMF as cosolvent) | Substance | also measured
373 | 0.79 | 750 | 24 | 0.42 | 369 | 0.75 | 751 | 26 | 0.40 | 0.11 | 0.32 | 3.02 ns | 27 | 5 | 9 | 0.57 | 29 | 0.078 | 0.31 | 3,13-Dimethoxycarbonyl-2,12-bis[3,5-bis(3,6,9,12,15,18,21,24-octaoxahexacosanyl-26-amidomethyl)phenyl]-5-methoxy-8,8,18,18-tetramethylbacteriochlorin [II] | bathochromic shift in the Qy band relative to that for B2 [1]: ~25 nm; τS (lifetime of lowest singlet excited state) ([2]; water with 5% DMF as cosolvent): 2.96 ns; kf^−1 ([2]; water with 5% DMF as cosolvent): 38 ns; kic^−1 ([2]; water with 5% DMF as cosolvent): 5 ns; kisc^−1 ([2]; water with 5% DMF as cosolvent): 10 ns; Φic (internal conversion yield) ([2]; water with 5% DMF as cosolvent): 0.61; Qy em ([3]; DMF): 756 nm; Qy em fwhm ([3]; DMF): 27 nm; (Stokes) shift of Qy fluorescence maximum from Qy absorption peak ([3]; water): 8–9 nm; Qy em ([3]; water with 5% DMF as cosolvent): 760 nm; Qy em fwhm ([3]; water with 5% DMF as cosolvent): 31 nm
377 | 0.63 | 754 | 30 | 0.55 | 368 | 0.62 | 753 | 32 | 0.52 | 0.12 | 0.33 | 3.46 ns | 28 | 6 | 10 | 0.55 | 71 | 0.035 | 0.31 | 2,12-Bis[3,5-bis(11-methoxy-3,6,9-trioxaundecylamidomethyl)phenyl]-15-(7-carboxy-1-heptyl)-3,13-dimethoxycarbonyl-5-methoxy-8,8,18,18-tetramethylbacteriochlorin [B4] | bathochromic shift in the Qy band relative to that for B2 [1]: ~28 nm; τS (lifetime of lowest singlet excited state) ([2]; water with 5% DMF as cosolvent): 3.21 ns; kf^−1 ([2]; water with 5% DMF as cosolvent): 92 ns; kic^−1 ([2]; water with 5% DMF as cosolvent): 5 ns; kisc^−1 ([2]; water with 5% DMF as cosolvent): 10 ns; Φic (internal conversion yield) ([2]; water with 5% DMF as cosolvent): 0.65; Qy em ([3]; DMF): 760 nm; Qy em fwhm ([3]; DMF): 31 nm; Qy em ([3]; water with 5% DMF as cosolvent): 759 nm; Qy em fwhm ([3]; water with 5% DMF as cosolvent): 33 nm
375 | 0.78 | 808 | 32 | 0.50 | 376 | 0.50 | 819 | 36 | 0.38 | 0.13 | 0.29 | 1.7 ns and 1.70 ns | 13 | 3 | 6 | 0.58 | 87 | 0.017 | 0.08 | 2,12-Bis[3,5-bis(3,6,9,12,15,18,21,24-octaoxahexacosanyl-26-amidomethyl)phenyl]-15^2-N-(3-carboxypropyl)-3-methoxycarbonyl-5-methoxy-8,8,18,18-tetramethylbacteriochlorin-13,15-dicarboimide [B5] | bathochromic shift of the Qy absorption band compared to B4 and II ([1]; DMF and water): ~50 nm; difference in kf between the two media (DMF and water) ([2]; DMF versus water): 6.5 fold; τS (lifetime of lowest singlet excited state) ([2]; water with 5% DMF as cosolvent): 1.4 ns and 1.40 ns; kf^−1 ([2]; water with 5% DMF as cosolvent): 84 ns; kic^−1 ([2]; water with 5% DMF as cosolvent): 2 ns; kisc^−1 ([2]; water with 5% DMF as cosolvent): 18 ns; Φic (internal conversion yield) ([2]; water with 5% DMF as cosolvent): 0.90; (Stokes) shift of Qy fluorescence maximum from Qy absorption peak ([3]; DMF): 11 nm; Qy em ([3]; DMF): 819 nm; Qy em fwhm ([3]; DMF): 35 nm; (Stokes) shift of Qy fluorescence maximum from Qy absorption peak ([3]; water): 15 nm; Qy em ([3]; water with 5% DMF as cosolvent): 834 nm; Qy em fwhm ([3]; water with 5% DMF as cosolvent): 44 nm; aggregation in water from absorption versus concentration [4]: obvious band broadening indicating some degree of aggregation
375 | 0.74 | 741 | 23 | 0.52 | 374 | 0.81 | 742 | 24 | 0.57 | 0.21 | 0.47 | 3.27 ns | 15 | 10 | 7 | 0.32 | 38 | 0.13 | 0.45 | 15-[4-(3-Carboxyethyl)phenyl]-3,13-dimethoxycarbonyl-2,12-bis[3,5-bis(3,6,9,12,15,18,21,24-octaoxahexacosanyl-26-amidomethyl)phenyl]-5-methoxy-8,8,18,18-tetramethylbacteriochlorin [B3] | bathochromic shift in the Qy band relative to that for B2 [1]: ~16 nm; τS (lifetime of lowest singlet excited state) ([2]; water with 5% DMF as cosolvent): 3.39 ns; kf^−1 ([2]; water with 5% DMF as cosolvent): 27 ns; kic^−1 ([2]; water with 5% DMF as cosolvent): 8 ns; kisc^−1 ([2]; water with 5% DMF as cosolvent): 8 ns; Φic (internal conversion yield) ([2]; water with 5% DMF as cosolvent): 0.42; Qy em ([3]; DMF): 748 nm; Qy em fwhm ([3]; DMF): 27 nm; (Stokes) shift of Qy fluorescence maximum from Qy absorption peak ([3]; water): 8–9 nm; Qy em ([3]; water with 5% DMF as cosolvent): 750 nm; Qy em fwhm ([3]; water with 5% DMF as cosolvent): 28 nm
